Assay results reported in the RNAGym collection of RNA variant scans (doi:10.1126/science.aae0568).
Fewer inactive variants are shown than the library holds.

B1: tRNA (parent)
chain: GUUCCGUUGGCGUAAUGGUAACGCGUCUCCCUCCUAAGGAGAAGACUGCGGGUUCGAGUCCCGUACGGAACG

Variants of: B1
Test: yeast fitness relative to wild type (ratio to wild type); higher = fitter; tRNA-Arg(CCU), competitive growth, 37 C, YPD
Outline: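 Genotype frequency changes were the basis for Darwinian fitness relative to wild type. The frequencies came from 100-nucleotide paired-end sequencing of gene amplicons from the start population and each end population of pooled yeast strains with tRNA-Arg(CCU) gene variants at the native locus. Competition ran in YPD at 37°C for 24 hours in six replicates, genotypes needed ≥ 100 starting reads, and estimates < 0.5 were set to 0.5.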

Going from GUUCCGUUGGCGUAGUGGUAACGCGGCUCCCUCCUAAGGAGAAGACUGCGGGUUCGGGUCCCGUACGGAACG [A15G U26G A57G] to GUUCCGUUGGCGUAGUGGUAACGCGGCUCUCUCCUAAGGUGAAGACUGCGGAUUCGAGUCCCGUACGGAACG [A15G U26G C30U A40U G52A], the yeast fitness falls from 0.611 to ≤ 0.5.

GUUCCGUUGGCGUAGUGGUAACGCGGCUCCCUCCUAAGGAGAAGACUGCGGGUUUGAGUCCCGUACGGUCCG [A15G U26G C55U A69U A70C] and GUUCCGUUGGCGUAGUGGUAACGCGGCUCCCUCCUAAGGAAAAGACUGCGGGUUCAAGUCCCGUACGGAACG [A15G U26G G41A G56A] cannot be ordered by yeast fitness: ≤ 0.5 for the first, ≤ 0.5 for the second.

GUUCCGUUGGCGUAGUGGUAACGCGGCUCCCUCCUAAGGACACGACUGCGGGUUCGAGUCCCGUACGGAACG [A15G U26G G41C A43C] and GUUCCGUUGGCGUAGUGGUAACGCGUCCCCCUCCUACGGAGAAGACUGCGGGUUCGAGUCCCGUACGGAUCG [A15G U28C A37C A70U] cannot be ordered by yeast fitness: ≤ 0.5 for the first, ≤ 0.5 for the second.

First: GUUCCGUUGGCGUAGUGGUAACGCGUCCCUCUCCUAAGGAGAAGACUGCGGGUUCGAGACCCGUACGGACCG [A15G U28C C30U U59A A70C]
Second: GUUCCGUUGGCGUAGUGGUAACGCGUCCCCCUCCAAAAGAGAAGAGUGCGGGUUCGAGUCCCGUACGGAACG [A15G U28C U35A G38A C46G]
The yeast fitness of the first is lower: ≤ 0.5 for the first, 0.552 for the second.

Going from GUUCCGUUGGCGUAGUGGUAACGCGUCGCCCUCCUAAGGAGAAGACUGCGGGUUCGAGUCCCGUACGGAACG [A15G U28G] to GUUCCGUUGGCGUAGUGGUAACGCGUCGCCCUCCUAAGGAGUAGACUACGGGUUCGAGUCCCGUACAGAACG [A15G U28G A42U G48A G67A], the yeast fitness falls from 0.646 to ≤ 0.5.

GUUCCGUUGGCGUAGUGGUAACGCGUCGCCCUCCUAAGGAGAAGACUGCGGGAUCAAGUCCCGUACGGAACG [A15G U28G U53A G56A] and GUUCCGUUGGCGUAGUGGUAACGCGUCUCCCACCUAAAGAGAAGACUGUGGGUUCGAGUCCCGUACGGAACG [A15G U32A G38A C49U] cannot be ordered by yeast fitness: ≤ 0.5 for the first, ≤ 0.5 for the second.

GUUCCGUUGGCGUAGUGGUAACGCGUCUCCCCCCUAGGGAGAAGACUGCGGGUUAGAGUCCCGUACGGAACG [A15G U32C A37G C55A] and GUUCCGUUGGCGUAGUGGUAACGCGUCUCCCGCCUAAGGCGAAGACUGCGGGUUCGAGUCCCGUACGGAACG [A15G U32G A40C] cannot be ordered by yeast fitness: ≤ 0.5 for the first, ≤ 0.5 for the second.

Compared with GUUCCGUUGGCGUAGUGGUAACGCGUCUCCCGCCCAAGGAGACGACUGCGGGUUCGAGUCCCGUACGGAACG [A15G U32G U35C A43C], GUUCCGUUGGCGUAGUGGUAACGCGUCUCCCUCCAAAGGAGAAGACUGCGGGUUCGAGUCCCGUACGGAACG [A15G U35A] is higher in yeast fitness: 0.585 for the first, 0.602 for the second.

GUUCCGUUGGCGUAGUGGUAACGCGUCUCCCUCCAAAGGAGAAGACUGCGGGUUCGGGUCCCGUACGGAACG [A15G U35A A57G] and GUUCCGUUGGCGUAGUGGUAACGCGUCUCCCUCCAAAGGAGAAGACUGCGGGUUCGGGUCCGGUACGGAACG [A15G U35A A57G C62G] cannot be ordered by yeast fitness: ≤ 0.5 for the first, ≤ 0.5 for the second.

Going from GUUCCGUUGGCGUAGUGGUAACGCGUCUCCCUCCAAAGGAGAAGACUGCGGGUUCGAGUCCCGUCCGGAACG [A15G U35A A65C] to GUUCCGUUGGCGUAGUGGUAACGCGUCUCCCUCCAAAGGAGAAGACUGCGGGUUCGAGUCCCGUACGGAUCG [A15G U35A A70U], the yeast fitness rises from ≤ 0.5 to 0.572.

Compared with GUUCCGUUGGCGUAGUGGUAACGCGUCUCCCUCCUAAGGAGAAGACAGCGGGUUCGAGUCCCGUACGGAACG [A15G U47A], GUUCCGUUGGCGUAGUGGUAACGCGUCUCCCUCCUAAGGAGAAGACCGCGGGUUCGAGUCCCGUACGGAACG [A15G U47C] is lower in yeast fitness: 0.916 for the first, 0.896 for the second.

Compared with GUUCCGUUGGCGUAGUGGUAACGCGUCUCCCUCCUAAGGAGAAGACGGCGGGUUCGAGUCCCGUACGGAACG [A15G U47G], GUUCCGUUGGCGUAGUGGUAACGCGUCUCCCUCCUAAGGAGAAGACUGCGGGAUAGAGUCCCGGACGGAACG [A15G U53A C55A U64G] is lower in yeast fitness: 0.782 for the first, 0.571 for the second.

First: GUUCCGUUGGCGUAGUGGUAACGCGUCUCCCUCCUAAGGAGAAGACUGCGGGUACGAGUCCCGUACGGAUCG [A15G U54A A70U]
Second: GUUCCGUUGGCGUAGUGGUAACGCGUCUCCCUCCUAAGGAGAAGACUGCGGGUACGAGUCCCCUACGGAACG [A15G U54A G63C]
The yeast fitness of the first is lower: 0.564 for the first, 0.631 for the second.

First: GUUCCGUUGGCGUAGUGGUAACGCGUCUCCCUCCUAAGGAGAAGACUGCGGGUCCGAGUCCCGUAAGGAACG [A15G U54C C66A]
Second: GUUCCGUUGGCGUAGUGGUAACGCGUCUCCCUCCUAAGGAGAAGACUGCGGGUGUGAGUCCCGUACGGAACG [A15G U54G C55U]
The yeast fitness of the first is lower: ≤ 0.5 for the first, 0.561 for the second.

Compared with GUUCCGUUGGCGUAGUGGUAACGCGUCUCCCUCCUAAGGAGAAGACUGCGGGUGUGAGUCCCGUGCGGAACG [A15G U54G C55U A65G], GUUCCGUUGGCGUAGUGGUAACGCGUCUCCCUCCUAAGGAGAAGACUGCGGGUUCGAGUCCCGCACGGCACG [A15G U64C A69C] is higher in yeast fitness: ≤ 0.5 for the first, 0.775 for the second.

Compared with GUUCCGUUGGCGUAUUGGUAACGCGUCUCCCUCCUAAGGAGAAGACUGCGGGUUCGAGUCCCGUACGGAACG [A15U], GUUCCGUUGGCGUAUUGGUCACGCGUCUCCCUCCUAAGGAGAAGACUGCGGGUUCGAGUCCCGUACGGAACG [A15U A20C] is lower in yeast fitness: 0.885 for the first, 0.646 for the second.

Compared with GUUCCGUUGGCGUAUUGGUCACGCGUUUCCCUCCUAAGGAGAAGACUGCGGGUUCGAGUCCCGUACGGAACG [A15U A20C C27U], GUUCCGUUGGCGUAUUGGUCACGCGACUCGCUCCAAACGAGAAGACUGCGGGUUCGAGUCCCGAACGGAACG [A15U A20C U26A C30G U35A G38C U64A] is lower in yeast fitness: 0.748 for the first, ≤ 0.5 for the second.

Going from GUUCCGUUGGCGUAUUGGUGACGCGUCUCCCUCCUAAGGAGAAGACUGCGGGUUCGAGUCCCGUACGGAACG [A15U A20G] to GUUCCGUUGGCGUAUUGGUGACGCGUCUCCCUCCUAAGGAGACGACUGCGGGUUCGAGUCCCGUACGGAACG [A15U A20G A43C], the yeast fitness falls from 0.772 to 0.593.

GUUCCGUUGGCGUAUUGGUGACGCGUAUACCUCCUAAGGAGAAGACGGCGGGUUCGAGUGCCGUACGGAACG [A15U A20G C27A C29A U47G C60G] and GUUCCGUUGGCGUAUUGGUGACGCGUUUCCCUCCUAAGGAGAAGACUCCGGGUUCGAGUCCCGUACGGAUCG [A15U A20G C27U G48C A70U] cannot be ordered by yeast fitness: ≤ 0.5 for the first, ≤ 0.5 for the second.
